Experimental data gathered from unrelated publications.
Each line is one published result; the experiments were not run side by side.
HLA class I histocompatibility antigen, B alpha chain: HLA class I histocompatibility antigen, B alpha chain (Homo sapiens, UniProt P01889)
HTR2B: 5-hydroxytryptamine receptor 2B (HTR2B, Homo sapiens, UniProt P41595)
blaNDM-1: Metallo-beta-lactamase type 2 (blaNDM-1, Klebsiella pneumoniae, UniProt C7C422)
MGLL: Monoglyceride lipase (MGLL, Homo sapiens, UniProt Q99685)
dxs: 1-deoxy-D-xylulose-5-phosphate synthase (dxs, Deinococcus radiodurans, UniProt Q9RUB5)

For `COCCn1c2nc(=O)n(-c3ccccc3)c(=O)c-2nc2ccccc21`, the IC50 was 35.5 µM (mRNA cap guanine-N(7) methyltransferase (RNMT, Homo sapiens, UniProt O43148); enzyme activity; inhibitor).
`CSCC[C@H](NC(=O)[C@@H](NC(=O)[C@@H](NC(=O)[C@H](CC(C)C)NC(=O)[C@H](CC(N)=O)NC(=O)[C@H](CC(N)=O)NC(=O)[C@@H](NC(=O)[C@H](C)NC(=O)[C@@H](N)CC(C)C)[C@@H](C)O)C(C)C)C(C)C)C(=O)O` has an IC50 of 0.055 µM (HLA class I histocompatibility antigen, B alpha chain; ligand displacement; radioligand).
With `C[C@H](N)[C@H](O)c1cccc(O)c1` the IC50 was 7.38 µM (HTR2B; ligand displacement; radioligand).
`CCCCCCCCCCCCCCC(Br)C(=O)O` (stereo not shown) gave an IC50 of 5.33 µM (Palmitoyltransferase ZDHHC20 (ZDHHC20, Homo sapiens, UniProt Q5W0Z9); enzyme activity; inhibitor).
The IC50 of `O=C(O)C1CSC(C(=O)O)N1` (stereo not shown) is reported as 55 µM (blaNDM-1; enzyme activity; inhibitor; fluorescence).
The IC50 of `CN(Cc1ccccc1)C(=O)Oc1nsnc1N1CCCCC1` is reported as 5.6 µM (MGLL; enzyme activity; inhibitor).
`NC(=O)c1cccc(-c2cccc(OC(=O)NC3CCCCC3)c2)c1` has an IC50 of > 10 µM (MGLL; enzyme activity; inhibitor; absorbance).
With `CC[C@H](C)[C@H](NC(=O)[C@H](CC(C)C)NC(=O)CN)C(=O)N[C@H](C(=O)N[C@@H](CC(C)C)C(=O)N[C@@H](CO)C(=O)N[C@@H](Cc1ccc(O)cc1)C(=O)N[C@@H](Cc1c[nH]cn1)C(=O)N[C@@H](CC(C)C)C(=O)O)[C@@H](C)O` the IC50 was 14.3 µM (HLA class I histocompatibility antigen, B alpha chain; ligand displacement; radioligand).
For `O=C(O)c1cccc(C(=O)O)n1`, the IC50 was 4.26 µM (blaNDM-1; enzyme activity; inhibitor; fluorescence).
`CC[C@H](C)[C@H](NC(=O)[C@H](CCCNC(=N)N)NC(=O)[C@@H]1CCCN1C(=O)[C@H](C)N)C(=O)N[C@H](C(=O)N[C@@H](Cc1ccccc1)C(=O)NCC(=O)NCC(=O)N1CCC[C@H]1C(=O)O)[C@@H](C)O` has an IC50 of 0.059 µM (HLA class I histocompatibility antigen, B alpha chain; ligand displacement; radioligand).
`CC(C)C[C@H](NC(=O)[C@H](Cc1ccccc1)NC(=O)c1cnccn1)B(O)O` has an IC50 of > 33 µM (Complement C1r subcomponent (Homo sapiens, UniProt P00736); enzyme activity; inhibitor).
`C[C@H](NC(=O)[C@@H](CCC(=O)O)NC(=O)CN1CCN(CC(=O)O)CCN(CC(=O)O)CCN(CC(=O)O)CC1)C(=O)N[C@@H](Cc1ccc(O)cc1)C(=O)NCC(=O)N[C@@H](Cc1c[nH]c2ccccc12)C(=O)N[C@H](C(=O)N[C@@H](CC(=O)O)C(=O)N[C@@H](Cc1cccc2ccccc12)C(N)=O)c1ccccc1` gave an IC50 of 0.184 µM (Gastrin/cholecystokinin type B receptor (CCKBR, Homo sapiens, UniProt P32239); ligand displacement; radioligand).
With `c1ccc(CN(CCN(Cc2ccccn2)Cc2ccccn2)Cc2ccccn2)nc1` the IC50 was 0.644 µM (blaNDM-1; enzyme activity; inhibitor; fluorescence).
For `Ic1ccccc1CN[C@@H]1C2CCN(CC2)[C@@H]1C(c1ccccc1)c1ccccc1` (racemic), the IC50 was 0.00725 µM (Substance-P receptor (TACR1, Homo sapiens, UniProt P25103); ligand displacement; radioligand).
For `CSCC[C@H](NC(=O)[C@H](CCC(N)=O)NC(=O)[C@H](C)NC(=O)[C@H](CO)NC(=O)[C@@H](N)CO)C(=O)N[C@@H](CC(N)=O)C(=O)N[C@@H](CC(C)C)C(=O)N[C@@H](CC(N)=O)C(=O)N[C@H](C(=O)N[C@@H](Cc1ccccc1)C(=O)N[C@@H](CC(C)C)C(=O)N[C@@H](CC(N)=O)C(=O)O)[C@@H](C)O`, the IC50 was > 1000 µM (dxs; enzyme activity; inhibitor; absorbance; pH 7.6).
For `COc1nn([C@@H](C)c2ccc(CC(C)C)cc2)c(=O)o1`, the IC50 was 0.011 µM (Fatty-acid amide hydrolase 1 (FAAH, Homo sapiens, UniProt O00519); enzyme activity; inhibitor; cell membranes).
With `CSCC[C@H](NC(=O)[C@H](C)NC(=O)[C@H](CC(C)C)NC(=O)[C@H](C)NC(=O)[C@H](Cc1c[nH]c2ccccc12)NC(=O)[C@H](C)NC(=O)[C@@H](NC(=O)[C@@H]1CCCN1C(=O)[C@H](CO)NC(=O)[C@H](CO)NC(=O)[C@@H](N)CO)C(C)C)C(=O)N[C@@H](CCCNC(=N)N)C(=O)O` the IC50 was 9.5 µM (dxs; enzyme activity; inhibitor; absorbance).
With `COc1cc(CC(C)N)c(OC)cc1I` (racemic) the IC50 was 0.0031 µM (HTR2B; ligand displacement; radioligand).
`CCN(CC)C(=O)N[C@@H]1C[C@@H]2c3cccc4[nH]cc(c34)C[C@H]2N(C)C1` gave an IC50 of > 30 µM (blaNDM-1; enzyme activity; inhibitor).
For `C[C@H](N)Cn1ncc2ccc3c(c21)CCCO3`, the IC50 was 7.2 µM (D(3) dopamine receptor (Drd3, Rattus norvegicus, UniProt P19020); ligand displacement; radioligand).
`CCCCCNC(=N)N/N=C/c1c[nH]c2ccc(OC)cc12` gave an IC50 of 0.008 µM (HTR2B; ligand displacement; radioligand).
`CC[C@H](C)[C@H](NC(=O)[C@@H](NC(=O)[C@@H](NC(=O)[C@H](CC(N)=O)NC(=O)[C@@H](NC(=O)[C@H](CO)NC(=O)[C@H](CC(N)=O)NC(=O)[C@H](CC(C)C)NC(=O)[C@@H](N)Cc1ccc(O)cc1)[C@@H](C)O)C(C)C)[C@@H](C)O)C(=O)O` gave an IC50 of 7.93 µM (HLA class I histocompatibility antigen, B alpha chain; ligand displacement; radioligand).
